Assay results: ChEMBL document CHEMBL2034857, “Discovery of the macrocycle (9E)-15-(2-(pyrrolidin-1-yl)ethoxy)-7,12,25-trioxa-19,21,24-triaza-tetracyclo[18.3.1.1(2,5).1(14,18)]hexacosa-1(24),2,4,9,14(26),15,17,20,22-nonaene (SB1578), a potent inhibitor of janus kinase 2/fms-like tyrosine kinase-3 (JAK2/FLT3) for the treatment of rheumatoid …” (J Med Chem, 2012)

Key:
Mus musculus [1] = assay: Antiarthritic activity in B10/R3 mouse immunized with bovine type2 collagen in Freund's complete adjuvant assessed as inhibition of increase in clinical arthritic scores at 105 mg/kg, po administered bid for 10 days measured for 10 days; type: functional; conditions: B10/R3, 240 h
Mus musculus [2] = assay: Antiarthritic activity in B10/R3 mouse immunized with bovine type2 collagen in Freund's complete adjuvant assessed as inhibition of increase in clinical arthritic scores at 210 mg/kg, po administered bid for 10 days measured for 10 days; type: functional; conditions: B10/R3, 240 h
[3] = target: Cyclin-dependent kinase 2 (Homo sapiens, UniProt P24941); assay: Inhibition of recombinant CDK2 using RbING as substrate after 2 hrs by luminometric assay
[4] = target: Tyrosine-protein kinase JAK1 (Homo sapiens, UniProt P23458); assay: Inhibition of recombinant JAK1 using poly(Glu,Ala,Tyr) as substrate after 2 hrs by luminometric assay
Chain of Tyrosine-protein kinase JAK1 (P23458 whole entry): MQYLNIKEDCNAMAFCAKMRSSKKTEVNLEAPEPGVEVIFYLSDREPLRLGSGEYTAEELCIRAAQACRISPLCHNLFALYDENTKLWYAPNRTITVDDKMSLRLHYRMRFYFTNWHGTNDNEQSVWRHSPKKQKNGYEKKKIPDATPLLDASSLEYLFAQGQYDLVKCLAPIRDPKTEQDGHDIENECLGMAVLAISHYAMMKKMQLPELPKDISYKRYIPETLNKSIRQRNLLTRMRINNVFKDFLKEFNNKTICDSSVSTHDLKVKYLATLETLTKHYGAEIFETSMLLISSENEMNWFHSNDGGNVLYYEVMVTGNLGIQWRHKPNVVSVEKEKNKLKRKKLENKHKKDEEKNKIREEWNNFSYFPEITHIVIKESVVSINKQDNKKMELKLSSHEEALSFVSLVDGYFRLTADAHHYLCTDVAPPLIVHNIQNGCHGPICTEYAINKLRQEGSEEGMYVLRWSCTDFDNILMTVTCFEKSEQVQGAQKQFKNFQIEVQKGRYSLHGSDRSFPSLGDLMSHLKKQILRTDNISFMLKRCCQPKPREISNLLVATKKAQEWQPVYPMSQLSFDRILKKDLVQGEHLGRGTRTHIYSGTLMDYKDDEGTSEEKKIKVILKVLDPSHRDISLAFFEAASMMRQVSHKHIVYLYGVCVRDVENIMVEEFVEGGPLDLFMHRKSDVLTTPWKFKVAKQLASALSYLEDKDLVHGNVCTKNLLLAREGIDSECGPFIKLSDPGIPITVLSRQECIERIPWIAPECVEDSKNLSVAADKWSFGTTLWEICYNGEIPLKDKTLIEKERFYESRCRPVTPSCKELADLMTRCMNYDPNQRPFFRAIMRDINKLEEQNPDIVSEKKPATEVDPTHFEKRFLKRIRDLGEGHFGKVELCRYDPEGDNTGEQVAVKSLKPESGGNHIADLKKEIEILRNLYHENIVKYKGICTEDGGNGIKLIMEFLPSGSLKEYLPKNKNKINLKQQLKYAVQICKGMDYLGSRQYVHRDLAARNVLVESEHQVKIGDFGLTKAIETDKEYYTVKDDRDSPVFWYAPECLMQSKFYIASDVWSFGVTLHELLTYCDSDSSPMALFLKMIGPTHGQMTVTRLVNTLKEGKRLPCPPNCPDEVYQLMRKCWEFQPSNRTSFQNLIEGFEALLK

[5] = target: Non-receptor tyrosine-protein kinase TYK2 (Homo sapiens, UniProt P29597); assay: Inhibition of TYK2
Chain of Non-receptor tyrosine-protein kinase TYK2 (P29597 whole entry): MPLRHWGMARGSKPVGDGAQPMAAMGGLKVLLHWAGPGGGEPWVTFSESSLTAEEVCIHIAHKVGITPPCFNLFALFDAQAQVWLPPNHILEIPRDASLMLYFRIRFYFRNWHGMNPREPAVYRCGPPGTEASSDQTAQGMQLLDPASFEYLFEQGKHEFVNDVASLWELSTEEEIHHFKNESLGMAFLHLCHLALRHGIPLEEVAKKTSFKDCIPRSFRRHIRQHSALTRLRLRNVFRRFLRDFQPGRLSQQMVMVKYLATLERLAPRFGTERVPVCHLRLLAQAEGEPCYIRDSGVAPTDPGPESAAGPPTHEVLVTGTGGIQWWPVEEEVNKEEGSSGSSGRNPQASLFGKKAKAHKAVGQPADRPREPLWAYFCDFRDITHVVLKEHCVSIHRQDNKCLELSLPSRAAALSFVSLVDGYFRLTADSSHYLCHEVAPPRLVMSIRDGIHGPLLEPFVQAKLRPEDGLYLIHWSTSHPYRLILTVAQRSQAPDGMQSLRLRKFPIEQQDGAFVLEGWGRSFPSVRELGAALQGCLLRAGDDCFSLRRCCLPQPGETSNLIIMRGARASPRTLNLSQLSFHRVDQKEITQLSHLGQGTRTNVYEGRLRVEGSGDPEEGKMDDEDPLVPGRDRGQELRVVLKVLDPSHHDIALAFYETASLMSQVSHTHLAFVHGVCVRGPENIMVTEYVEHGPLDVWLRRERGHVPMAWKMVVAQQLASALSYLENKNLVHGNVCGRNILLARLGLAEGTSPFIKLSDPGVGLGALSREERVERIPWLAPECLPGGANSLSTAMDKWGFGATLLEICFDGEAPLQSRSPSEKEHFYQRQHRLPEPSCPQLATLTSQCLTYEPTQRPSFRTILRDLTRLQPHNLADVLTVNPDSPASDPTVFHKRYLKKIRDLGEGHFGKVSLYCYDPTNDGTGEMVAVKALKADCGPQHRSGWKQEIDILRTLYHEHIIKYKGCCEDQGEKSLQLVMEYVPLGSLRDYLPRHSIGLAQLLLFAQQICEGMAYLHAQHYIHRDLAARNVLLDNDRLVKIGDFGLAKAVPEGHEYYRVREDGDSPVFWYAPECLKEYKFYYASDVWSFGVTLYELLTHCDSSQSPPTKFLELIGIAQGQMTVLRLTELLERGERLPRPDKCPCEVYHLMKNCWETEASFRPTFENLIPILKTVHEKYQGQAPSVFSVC

[6] = Kinetic solubility in PBS buffer at pH 7; type: physicochemical; conditions: read-out: Kinetic_solubility
Cytochrome P450 2D6 = Cytochrome P450 2D6 (Homo sapiens, UniProt P10635); assay: Inhibition of CYP2D6 in human liver microsomes using dextromethorphan as substrate by LC-MS/MS analysis; type: ADME, Microsome
Chain of Cytochrome P450 2D6 (P10635 whole entry): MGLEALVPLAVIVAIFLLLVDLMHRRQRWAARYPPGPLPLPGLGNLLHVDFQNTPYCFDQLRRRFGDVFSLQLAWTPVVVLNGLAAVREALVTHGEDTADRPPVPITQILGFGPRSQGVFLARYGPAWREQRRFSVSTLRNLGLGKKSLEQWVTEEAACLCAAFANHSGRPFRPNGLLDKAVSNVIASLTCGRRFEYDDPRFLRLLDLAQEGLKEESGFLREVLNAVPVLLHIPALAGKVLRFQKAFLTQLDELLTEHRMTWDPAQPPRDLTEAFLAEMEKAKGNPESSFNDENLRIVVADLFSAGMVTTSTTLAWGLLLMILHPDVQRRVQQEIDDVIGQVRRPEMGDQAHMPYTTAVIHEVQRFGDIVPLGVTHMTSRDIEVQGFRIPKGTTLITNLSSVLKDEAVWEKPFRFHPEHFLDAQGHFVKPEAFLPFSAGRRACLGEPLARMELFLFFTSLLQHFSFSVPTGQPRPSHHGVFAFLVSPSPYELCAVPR

[7] = Half life in human liver microsomes; type: ADME, Microsome
[8] = target: Voltage-gated inwardly rectifying potassium channel KCNH2 (Homo sapiens, UniProt Q12809); assay: Displacement of dofetilide from human ERG
Chain of Voltage-gated inwardly rectifying potassium channel KCNH2 (Q12809 whole entry): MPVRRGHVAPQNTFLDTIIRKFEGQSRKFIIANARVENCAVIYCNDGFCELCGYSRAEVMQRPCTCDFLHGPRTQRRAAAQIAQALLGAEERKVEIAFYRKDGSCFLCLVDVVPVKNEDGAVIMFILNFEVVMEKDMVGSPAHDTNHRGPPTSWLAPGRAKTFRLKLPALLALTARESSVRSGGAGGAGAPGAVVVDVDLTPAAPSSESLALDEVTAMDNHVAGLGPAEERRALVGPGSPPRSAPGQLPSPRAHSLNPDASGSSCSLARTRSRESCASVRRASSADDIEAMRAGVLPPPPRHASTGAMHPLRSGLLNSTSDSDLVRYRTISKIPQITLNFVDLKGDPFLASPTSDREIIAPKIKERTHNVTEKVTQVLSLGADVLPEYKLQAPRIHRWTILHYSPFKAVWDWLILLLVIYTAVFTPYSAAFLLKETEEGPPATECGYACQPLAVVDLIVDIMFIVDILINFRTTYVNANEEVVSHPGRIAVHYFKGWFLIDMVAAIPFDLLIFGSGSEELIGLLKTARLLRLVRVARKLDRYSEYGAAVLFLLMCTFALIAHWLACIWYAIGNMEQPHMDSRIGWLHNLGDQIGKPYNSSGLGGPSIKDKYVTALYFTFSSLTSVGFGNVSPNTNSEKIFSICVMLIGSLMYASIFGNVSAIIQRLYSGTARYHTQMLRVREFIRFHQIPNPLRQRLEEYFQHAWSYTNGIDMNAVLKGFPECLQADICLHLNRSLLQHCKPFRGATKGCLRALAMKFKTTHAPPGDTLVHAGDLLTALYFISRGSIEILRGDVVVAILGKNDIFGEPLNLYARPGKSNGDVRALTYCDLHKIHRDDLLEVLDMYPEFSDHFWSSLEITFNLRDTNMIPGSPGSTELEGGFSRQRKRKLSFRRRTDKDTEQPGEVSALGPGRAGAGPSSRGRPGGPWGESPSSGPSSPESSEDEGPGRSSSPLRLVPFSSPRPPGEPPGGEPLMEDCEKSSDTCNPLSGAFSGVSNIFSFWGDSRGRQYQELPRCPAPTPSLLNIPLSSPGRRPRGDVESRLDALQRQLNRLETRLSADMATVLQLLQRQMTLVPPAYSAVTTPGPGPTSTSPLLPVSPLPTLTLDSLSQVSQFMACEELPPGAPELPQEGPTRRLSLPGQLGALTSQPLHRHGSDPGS

BaF3 = assay: Antiproliferative activity against mouse BAF3 cells expressing JAK2 V617F mutant after 48 hrs by luciferase reporter gene assay; type: functional; conditions: BaF3, 48 h
[9] = Half life in human liver microsomes at 5 uM; type: ADME, Microsome
In short: (§1)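 Compound at 5 μM with human, mouse or dog microsomes at 0.87 mg/mL, or rat and monkey microsomes at 1 mg/mL, in 50 mM potassium phosphate pH 7.4 with NADPH regenerating system at 37 °C.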

[10] = Half life in rat liver microsomes at 5 uM; type: ADME, Microsome; in short: as §1
[11] = Half life in rhesus monkey live microsomes at 5 uM; type: ADME, Macaca mulatta; conditions: liver microsomes; in short: as §1
Cytochrome P450 1A2 = target: T1, Cytochrome P450 1A2 (Homo sapiens, UniProt P05177); assay: Inhibition of CYP1A2 in human liver microsomes using phenacetin as substrate by LC-MS/MS analysis; type: ADME, Microsome
T1 sequence (P05177 whole entry): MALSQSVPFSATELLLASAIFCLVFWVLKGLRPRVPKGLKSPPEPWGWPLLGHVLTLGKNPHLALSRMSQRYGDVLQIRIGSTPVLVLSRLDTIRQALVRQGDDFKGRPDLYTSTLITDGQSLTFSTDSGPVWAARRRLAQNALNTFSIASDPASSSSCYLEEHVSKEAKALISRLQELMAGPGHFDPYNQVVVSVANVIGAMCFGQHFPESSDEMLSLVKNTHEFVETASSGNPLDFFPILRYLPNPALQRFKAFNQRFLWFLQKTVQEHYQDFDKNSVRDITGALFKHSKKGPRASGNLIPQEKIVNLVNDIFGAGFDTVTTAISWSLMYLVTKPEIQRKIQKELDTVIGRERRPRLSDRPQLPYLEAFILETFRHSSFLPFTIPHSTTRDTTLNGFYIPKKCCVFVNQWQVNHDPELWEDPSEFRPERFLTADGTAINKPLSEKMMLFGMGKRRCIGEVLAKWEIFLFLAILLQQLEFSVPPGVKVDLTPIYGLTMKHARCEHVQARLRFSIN

Cytochrome P450 2C9 = Cytochrome P450 2C9 (Homo sapiens, UniProt P11712); assay: Inhibition of CYP2C9 in human liver microsomes using diclofenac as substrate by LC-MS/MS analysis; type: ADME, Microsome
Chain of Cytochrome P450 2C9 (P11712 whole entry): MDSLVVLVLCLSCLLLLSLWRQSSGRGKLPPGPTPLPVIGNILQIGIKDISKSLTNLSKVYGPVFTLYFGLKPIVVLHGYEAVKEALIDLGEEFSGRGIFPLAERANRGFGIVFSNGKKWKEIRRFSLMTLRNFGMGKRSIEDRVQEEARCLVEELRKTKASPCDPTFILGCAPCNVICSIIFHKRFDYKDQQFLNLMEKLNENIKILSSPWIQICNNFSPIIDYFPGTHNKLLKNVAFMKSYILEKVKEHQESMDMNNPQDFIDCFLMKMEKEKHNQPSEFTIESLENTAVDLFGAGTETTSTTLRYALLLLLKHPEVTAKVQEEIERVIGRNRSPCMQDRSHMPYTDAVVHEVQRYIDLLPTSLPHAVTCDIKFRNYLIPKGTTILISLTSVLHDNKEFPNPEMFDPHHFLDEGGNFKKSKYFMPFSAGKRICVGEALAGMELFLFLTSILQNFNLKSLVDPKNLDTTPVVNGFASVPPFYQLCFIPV

[12] = target: Cyclin-dependent kinase 9 (Homo sapiens, UniProt P50750); assay: Inhibition of CDK9
Chain of Cyclin-dependent kinase 9 (P50750 whole entry): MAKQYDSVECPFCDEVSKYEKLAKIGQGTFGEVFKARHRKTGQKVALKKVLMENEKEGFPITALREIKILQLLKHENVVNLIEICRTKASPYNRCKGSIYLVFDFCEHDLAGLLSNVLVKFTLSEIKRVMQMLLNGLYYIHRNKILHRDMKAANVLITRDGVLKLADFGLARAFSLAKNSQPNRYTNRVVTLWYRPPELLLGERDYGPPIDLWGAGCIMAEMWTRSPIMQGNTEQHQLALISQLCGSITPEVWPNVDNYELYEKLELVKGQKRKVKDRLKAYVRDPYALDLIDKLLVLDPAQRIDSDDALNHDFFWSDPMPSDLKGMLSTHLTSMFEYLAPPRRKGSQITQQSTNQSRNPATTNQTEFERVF

[13] = AUC (0 to infinity) in BALB/c nude mouse at 50 mg/kg, po; type: ADME, organism-based; parameters: time infinity, dose 50 mg/kg, route oral; conditions: plasma
In short: (§2)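 Single oral gavage at 50 (mouse, rat), 5 (dog) or 20 (monkey) mg/kg; rodents and monkeys received suspensions in 0.5% methylcellulose/0.1% Tween 80, dogs gelatin capsules. Serial blood taken 0–24 h into K3EDTA, plasma stored at −70 °C. Parameters estimated by noncompartmental analysis, n = 3 per species (mouse values from mean concentration–time data, 3 mice per time point).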

[14] = Cmax in Wistar rat at 50 mg/kg, po; type: ADME, organism-based; parameters: dose 50 mg/kg, route oral; conditions: in vivo; in short: as §2
[15] = Terminal half life in Wistar rat at 50 mg/kg, po; type: ADME, organism-based; parameters: dose 50 mg/kg, route oral; conditions: in vivo, read-out: beta t1/2 (converted)
In short: (§3)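 Single oral dose by gavage as suspension in 0.5% methylcellulose/0.1% Tween 80 (mouse, rat, monkey) or in gelatin capsules (dog). Serial blood samples taken from 0 to 24 h into K3EDTA tubes; plasma stored at −70 °C until analysis. Parameters derived by noncompartmental methods. Rat, dog and monkey n = 3; mouse values estimated from mean concentration-time data, n = 3 mice per time point.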

[16] = Cmax in beagle dog at 5 mg/kg, po; type: ADME, organism-based, Canis lupus familiaris; parameters: dose 5 mg/kg, route oral; conditions: in vivo; in short: as §2
[17] = Tmax in rhesus monkey at 20 mg/kg, po; type: ADME, organism-based, Macaca mulatta; parameters: dose 20 mg/kg, route oral; conditions: in vivo; in short: as §3
[18] = AUC (0 to infinity) in rhesus monkey at 20 mg/kg, po; type: ADME, organism-based, Macaca mulatta; parameters: time infinity, dose 20 mg/kg, route oral; conditions: plasma; in short: as §2

What does the source list for C1=C2COC/C=C/COCc3cc(ccc3OCCN3CCCC3)Nc3nccc(n3)C(=C1)O2 (mixture of isomers) [CT-1578]?
inhibition in vivo at 105 mg/kg (Mus musculus [1]): 23%; inhibition in vivo at 210 mg/kg (Mus musculus [2]): 59%; IC50 [3]: 7 µM; IC50 [4]: 2.7 µM; IC50 [5]: 0.23 µM; solubility kinetic [6]: > 250 µg/mL; IC50 (Cytochrome P450 2D6): > 10 µM; half-life [7]: > 1 h; IC50 [8]: > 10 µM; GI50 (BaF3): 0.25 µM; half-life at 5 µM [9]: > 1 h; half-life at 5 µM [10]: > 1 h; half-life at 5 µM [11]: 0.383 h; IC50 (Cytochrome P450 1A2): > 10 µM; IC50 (Cytochrome P450 2C9): > 10 µM; IC50 [12]: 0.036 µM; AUC(0-inf) [13]: 2020 ng·h/mL; Cmax [14]: 231 ng/mL; half-life [15]: 3.6 h; Cmax [16]: 27 ng/mL; Tmax [17]: 2 h; AUC(0-inf) [18]: 7590 ng·h/mL
